Our source for the Relative potency values is ChEMBL document CHEMBL1121808 (1981).

Peptide text beside a SMILES is read from it.

Assay type in all cases: functional
A short description of assay [1]: Relative potency expressed in percent to that of neurotensin was measured using guinea pig atria. Summed up:
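Both atria dissected free of ventricles, fat and blood; beating spontaneously under 0.5 g resting tension in 15-mL baths of oxygenated Krebs at 30 °C. Equilibrated 45–60 min before peptide exposure. Contractile force recorded isometrically via force-displacement transducer.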

Assay [2] is described as follows: Relative potency expressed in percent to that of neurotensin was measured using perfused rat heart assay. Summed up: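 Male albino Wistar rats heparinized i.p. (2.5 mg/rat), then killed. Hearts perfused with filtered, oxygenated Krebs at 37 °C by peristaltic pump, flow raised over 5 min to 8 mL/min (perfusion pressure 70–90 mmHg). Stabilized 30 min before peptide infusion. Read-out: change in perfusion pressure via aortic-cannula side-arm transducer.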

Assay [3] is described as follows: Relative potency expressed in percent to that of neurotensin was measured using rat stomach strips assay.

In the case of `CC[C@H](C)[C@H](NC(=O)[C@H](Cc1ccc(O)cc1)NC(=O)[C@@H]1CCCN1C(=O)[C@@H](C)NC(=O)[C@H](CCCN=C(N)N)NC(=O)[C@@H]1CCCN1C(=O)[C@H](CCCCN)NC(=O)[C@H](CC(N)=O)NC(=O)[C@H](CCC(=O)O)NC(=O)[C@H](Cc1ccc(O)cc1)NC(=O)[C@H](CC(C)C)NC(=O)[C@@H]1CCC(=O)N1)C(=O)N[C@@H](CC(C)C)C(=O)O`, the values for the Relative potency in assay [1], in assay [2] and in assay [3] were 2.6%, 0.3% and 1.5%, respectively.
As to `CC[C@H](C)[C@H](NC(=O)[C@H](Cc1ccc(O)cc1)NC(=O)[C@@H]1CCCN1C(=O)[C@H](CCCNC(=N)N)NC(=O)[C@@H](N)CCCNC(=N)N)C(=O)N[C@@H](CC(C)C)C(=O)O`, the Relative potency in assay [1] worked out at 52%; in assay [2] it was 102%; in assay [3], 69%.
For the compound `CC[C@H](C)[C@H](NC(=O)[C@H](Cc1ccc(O)cc1)NC(=O)CNC(=O)[C@H](CCCN=C(N)N)NC(=O)[C@H](CCCN=C(N)N)NC(=O)[C@@H]1CCCN1C(=O)[C@H](CCCCN)NC(=O)[C@H](CC(N)=O)NC(=O)[C@H](CCC(=O)O)NC(=O)[C@H](Cc1ccc(O)cc1)NC(=O)[C@H](CC(C)C)NC(=O)[C@@H]1CCC(=O)N1)C(=O)N[C@@H](CC(C)C)C(=O)O`, the Relative potency in assay [1] is given as roughly 0.01%; in assay [2] it was less than 0.01%; in assay [3], roughly 0.01%.
Take `CC[C@H](C)[C@H](NC(=O)[C@H](Cc1ccc(O)cc1)NC(=O)[C@@H]1CCCN1C(=O)[C@H](CCCN=C(N)N)NC(=O)[C@H](CCCN=C(N)N)NC(=O)[C@@H]1CCCN1C(=O)[C@H](CCCCN)NC(=O)[C@H](CC(N)=O)NC(=O)[C@H](CCC(=O)O)NC(=O)[C@H](Cc1ccc(O)cc1)NC(=O)[C@@H](N)CC(C)C)C(=O)N[C@@H](CC(C)C)C(=O)O`: the values for the Relative potency in assay [1], in assay [2] and in assay [3] were 94%, 87% and 90%, respectively.
Turning to `CC[C@H](C)[C@H](NC(=O)[C@H](Cc1ccc(O)cc1)NC(=O)[C@@H]1CCCN1C(=O)[C@H](CCCN=C(N)N)NC(=O)[C@H](CCCN=C(N)N)NC(=O)[C@@H]1CCCN1C(=O)[C@H](CCCCN)NC(=O)[C@H](CC(N)=O)NC(=O)[C@H](CCC(=O)O)NC(=O)[C@H](Cc1ccc(O)cc1)NC(=O)[C@H](CC(C)C)NC(=O)[C@@H]1CCC(=O)N1)C(=O)O`, the Relative potency in assay [1] is 0.09%; in assay [2], 0.03%; in assay [3], 0.65%.
On the same counts, the results for `CC[C@H](C)[C@H](NC(=O)[C@H](C)NC(=O)[C@@H]1CCCN1C(=O)[C@H](CCCN=C(N)N)NC(=O)[C@H](CCCN=C(N)N)NC(=O)[C@@H]1CCCN1C(=O)[C@H](CCCCN)NC(=O)[C@H](CC(N)=O)NC(=O)[C@H](CCC(=O)O)NC(=O)[C@H](Cc1ccc(O)cc1)NC(=O)[C@H](CC(C)C)NC(=O)[C@@H]1CCC(=O)N1)C(=O)N[C@@H](CC(C)C)C(=O)O` are less than 0.01%, 0.01% and 0.01%.
On the same counts, the results for `CC[C@H](C)[C@H](NC(=O)[C@@H](Cc1c[nH]c2ccccc12)NC(=O)[C@@H]1CCCN1C(=O)[C@H](CCCN=C(N)N)NC(=O)[C@H](CCCN=C(N)N)NC(=O)[C@@H]1CCCN1C(=O)[C@H](CCCCN)NC(=O)[C@H](CC(N)=O)NC(=O)[C@H](CCC(=O)O)NC(=O)[C@H](Cc1ccc(O)cc1)NC(=O)[C@H](CC(C)C)NC(=O)[C@@H]1CCC(=O)N1)C(=O)N[C@@H](CC(C)C)C(=O)O` are 0.01%, 0.1% and 0.64%.
Consider `CC(C)C[C@H](NC(=O)[C@@H]1CCC(=O)N1)C(=O)N[C@@H](Cc1ccc(O)cc1)C(=O)N[C@@H](CCC(=O)O)C(=O)N[C@@H](CC(N)=O)C(=O)N[C@@H](CCCCN)C(=O)N1CCC[C@H]1C(=O)N[C@@H](CCCN=C(N)N)C(=O)N[C@@H](CCCN=C(N)N)C(=O)N1CCC[C@H]1C(=O)O`, for which the Relative potency in assay [1], in assay [2] and in assay [3] was 0% each time.
Regarding `CC[C@H](C)[C@H](NC(=O)[C@H](Cc1c[nH]c2ccccc12)NC(=O)[C@@H]1CCCN1C(=O)[C@H](CCCN=C(N)N)NC(=O)[C@H](CCCN=C(N)N)NC(=O)[C@@H]1CCCN1C(=O)[C@H](CCCCN)NC(=O)[C@H](CC(N)=O)NC(=O)[C@H](CCC(=O)O)NC(=O)[C@H](Cc1ccc(O)cc1)NC(=O)[C@H](CC(C)C)NC(=O)[C@@H]1CCC(=O)N1)C(=O)N[C@@H](CC(C)C)C(=O)O`, the Relative potency in assay [1] is 3.2%; in assay [2], 102%; in assay [3], 130%.
Turning to `CC[C@H](C)[C@H](NC(=O)[C@H](Cc1ccccc1)NC(=O)[C@@H]1CCCN1C(=O)[C@H](CCCN=C(N)N)NC(=O)[C@H](CCCN=C(N)N)NC(=O)[C@@H]1CCCN1C(=O)[C@H](CCCCN)NC(=O)[C@H](CC(N)=O)NC(=O)[C@H](CCC(=O)O)NC(=O)[C@H](Cc1ccc(O)cc1)NC(=O)[C@H](CC(C)C)NC(=O)[C@@H]1CCC(=O)N1)C(=O)N[C@@H](CC(C)C)C(=O)O`, the values for the Relative potency in assay [1], in assay [2] and in assay [3] were 15%, 1.4% and 16%, respectively.
For `CC(C)C[C@H](NC(=O)[C@@H]1CCC(=O)N1)C(=O)N[C@@H](Cc1ccc(O)cc1)C(=O)N[C@@H](CCC(=O)O)C(=O)N[C@@H](CC(N)=O)C(=O)N[C@@H](CCCCN)C(=O)N1CCC[C@H]1C(=O)N[C@@H](CCCN=C(N)N)C(=O)N[C@@H](CCCN=C(N)N)C(=O)N1CCC[C@H]1C(=O)N[C@@H](Cc1ccc(O)cc1)C(=O)O`, the Relative potency in assay [1], in assay [2] and in assay [3] was less than 0.01% each time.
For the compound `CC[C@H](C)[C@H](NC(=O)[C@H](Cc1ccc(O)cc1)NC(=O)[C@@H]1CCCN1C(=O)[C@H](CCCN=C(N)N)NC(=O)[C@H](CCCN=C(N)N)NC(=O)[C@@H]1CCCN1C(=O)[C@@H](N)CCCCN)C(=O)N[C@@H](CC(C)C)C(=O)O`, the Relative potency is 73% in assay [1], 84% in assay [2] and 78% in assay [3].
For the compound `CC[C@H](C)[C@H](NC(=O)[C@@H](Cc1ccccc1)NC(=O)[C@@H]1CCCN1C(=O)[C@H](CCCN=C(N)N)NC(=O)[C@H](CCCN=C(N)N)NC(=O)[C@@H]1CCCN1C(=O)[C@H](CCCCN)NC(=O)[C@H](CC(N)=O)NC(=O)[C@H](CCC(=O)O)NC(=O)[C@H](Cc1ccc(O)cc1)NC(=O)[C@H](CC(C)C)NC(=O)[C@@H]1CCC(=O)N1)C(=O)N[C@@H](CC(C)C)C(=O)O`, the results for the Relative potency in assay [1], in assay [2] and in assay [3] were roughly 0.01%, less than 0.01% and roughly 0.02%, respectively.
In the same order, the values of `CC[C@H](C)[C@H](NC(=O)[C@H](CC(C)C)NC(=O)[C@@H]1CCCN1C(=O)[C@H](CCCN=C(N)N)NC(=O)[C@H](CCCN=C(N)N)NC(=O)[C@@H]1CCCN1C(=O)[C@H](CCCCN)NC(=O)[C@H](CC(N)=O)NC(=O)[C@H](CCC(=O)O)NC(=O)[C@H](Cc1ccc(O)cc1)NC(=O)[C@H](CC(C)C)NC(=O)[C@@H]1CCC(=O)N1)C(=O)N[C@@H](CC(C)C)C(=O)O` are less than 0.01%, 0.01% and roughly 0.03%.
On the same counts, the results for `CC[C@H](C)[C@H](NC(=O)[C@H](Cc1ccc(O)cc1)NC(=O)[C@@H]1CCCN1C(=O)[C@@H](N)CCCN=C(N)N)C(=O)N[C@@H](CC(C)C)C(=O)O` are 1.3%, 1.6% and 11%.
For `CC[C@H](C)[C@H](NC(=O)[C@H](Cc1ccc(O)cc1)NC(=O)[C@@H]1CCCN1)C(=O)N[C@@H](CC(C)C)C(=O)O` (H-PYIL-OH), the Relative potency in assay [1], in assay [2] and in assay [3] was 0% in each case.
Regarding H-ENKPRRPYIL-OH, the Relative potency in assay [1] was 99%; in assay [2], 92%; in assay [3] it was 85%.
In the same order, the values of H-PRRPYIL-OH are 49%, 59% and 65%.
For the compound H-YENKPRRPYIL-OH, the Relative potency in assay [1] turned out to be 84%; in assay [2], 85%; in assay [3], 90%.
